# Assays:
# [1] = Part III safety assessment; type: in vivo, human
# Summary of the method: (§1)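 Safety monitored under ICH-GCP in each part (single 10–300 mg; alternate-day 100–300 mg; 150 mg fasted/fed crossover). Assessments: adverse events coded with MedDRA version 18.0, clinical examinations, frequent vital signs, 12-lead ECGs, clinical laboratory tests, and continuous ECG for 24 h post-dose in parts I and II. Post-dose vs baseline compared by paired two-sided t test, α = 0.05.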
# [2] = Part II safety assessment; type: in vivo, human
# Summary of the method: as §1
# [3] = Part II multiple ascending-dose pharmacokinetics; type: in vivo, human; settings: for t max / AUCt / AUC∞ / Accumulation Index / C max / CL / V z/F_obs / t ½ / λz: part II, N 6; for t max: mean (range) per footnote; for AUCt / AUC∞ / Accumulation Index / C max / CL / V z/F_obs / t ½ / λz: mean ± SD
# Summary of the method: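 Four panels of eight (six drug, two placebo) were dosed orally, fasted, with 100, 150, 200 or 300 mg on Days 1, 3 and 5. Blood was taken pre-dose and at 0.5–36 h after the Day 1 and Day 5 doses, pre-dose and 12, 24 and 36 h after Day 3, and 48 and 72 h after Day 5. Diluted-blood LC-MS/MS (LLOQ 2 ng/mL). Accumulation index was derived.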
# PHD enzyme = settings: read-out: concentration of drug producing 50% inhibition [IC50]; HepG2 cells, HIF stabilization; cited from earlier work
# serum EPO levels = settings: acute pharmacodynamic animal model; cited from earlier work
# [4] = Part III sex and food effect pharmacokinetics; type: in vivo, human; settings: for AUCt / AUC∞ / C max / CL/F_obs / HL_Lambda_z (terminal half-life) / V z/F_obs / λz: part III, single oral 150 mg, n = 10, mean ± SD
# Summary of the method: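 Open-label crossover at a single 150 mg oral dose, with at least 14 days washout and an overnight fast of at least 10 h before each dose. Period I: 12 subjects (6 men, 6 women), fasted. Period II: 10 subjects (5 men, 5 women) given a high-fat, roughly 800–1000 calorie breakfast 30 min pre-dose. Drug measured in diluted blood by LC-MS/MS (2–5000 ng/mL). Food effect tested by two-sided t test, α = 0.05.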
# [5] = Part I urinary recovery of ZYAN1; type: in vivo, human; settings: for Amount recovered [mean ± SD] / Percentage recovered [mean ± SD]: urine, part I
# Summary of the method: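 Urine collected pre-dose and over 0–12, 12–24, 24–36 and 36–48 h: after the single dose (10–300 mg, part I) or after each alternate-day dose on Days 1, 3 and 5 (part II). Total volume recorded; 5 mL aliquots stored at –80 ± 10 °C. Acetonitrile precipitation and LC-MS/MS with analog internal standard, urine calibration 2–5000 ng/mL, LLOQ 2 ng/mL. Amount and percentage of dose recovered calculated.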
# [6] = mice, oral route; cited from earlier work
# [7] = 100 mg oral on Days 1, 3, 5, Day 1
# [8] = 100 mg oral on Days 1, 3, 5, Day 5
# [9] = 150 mg oral on Days 1, 3, 5, Day 1
# [10] = 150 mg oral on Days 1, 3, 5, Day 5
# [11] = 200 mg oral on Days 1, 3, 5, Day 1
# [12] = 200 mg oral on Days 1, 3, 5, Day 5
# [13] = 300 mg oral on Days 1, 3, 5, Day 1
# [14] = 300 mg oral on Days 1, 3, 5, Day 5
structure (smiles),measurement,setting,value
O=C(O)CNC(=O)c1c(O)c2ccccc2n(OCC2CC2)c1=O [ZYAN1],Adverse events (Test),[1]; Food and sex effect 150 mg panel,"Palpitation, cellulitis, back pain, musculoskeletal pain, head discomfort, headache (2), folliculitis, cellulitis"
same,total AEs reported,"[1]; part III crossover, 150 mg",11
same,Adverse events (Test),[2]; MAD 150 mg panel,"Headache, dizziness"
same,Adverse events (Test),[2]; MAD 200 mg panel,"Nausea, headache, dizziness, diarrhea, phlebitis"
same,Adverse events (Test),[2]; MAD 300 mg panel,"Supra ventricular extrasystoles, abdominal pain, diarrhea, contusion, back pain, dizziness, headache, nasal congestion, phlebitis"
same,Adverse events (Test),[2]; MSD 100 mg panel (multiple dose),"Headache, dizziness"
same,severity of treatment-related AEs,[2]; part II (ZYAN1 and placebo subjects),"all grade 1 in severity, with the exception of dizziness in two subjects, which was classified as grade 2 in severity"
same,subjects with AEs possibly related to study treatment,"[2]; part II, 16 AEs in 11 subjects, placebo 63%",46%
same,"median t max, range","[3]; 100, 150, 200, 300 mg, first or fifth day of dosing",1.5 to 3.0 h
same,accumulation of the drug,"[3]; after first and third dose of 100, 150, 200, 300 mg, alternate-day dosing",no accumulation of the drug was observed
same,mean terminal t ½,[3]; in vivo,approximately 10 h
same,t max,[3]; [7],2.00 (1.00–3.00) h
same,AUCt,[3]; [7],"36,885.130 ± 11,488.927 h·ng/mL"
same,AUC∞,[3]; [7],"38,817.512 ± 13,184.682 h·ng/mL"
same,Accumulation Index,[3]; [7],1.027 ± 0.018
same,C max,[3]; [7],6549.000 ± 1567.979 ng/mL
same,CL,[3]; [7],2834.521 ± 775.188 mL/h
same,V z/F_obs,[3]; [7],"34,916.562 ± 8463.050 mL"
same,t ½,[3]; [7],8.811 ± 1.869 h
same,λz,[3]; [7],0.082 ± 0.020 h⁻¹
same,t max,[3]; [8],2.00 (1.50–2.50) h
same,AUCt,[3]; [8],"39,690.467 ± 11,051.227 h·ng/mL"
same,AUC∞,[3]; [8],"40,102.984 ± 11,276.275 h·ng/mL"
same,Accumulation Index,[3]; [8],1.106 ± 0.128
same,C max,[3]; [8],6566.667 ± 1525.703 ng/mL
same,CL,[3]; [8],2744.020 ± 798.472 mL/h
same,V z/F_obs,[3]; [8],"47,571.130 ± 18,996.205 mL"
same,t ½,[3]; [8],12.968 ± 6.654 h
same,λz,[3]; [8],0.065 ± 0.029 h⁻¹
same,t max,[3]; [9],1.50 (1.00–3.50) h
same,AUCt,[3]; [9],"59,780.215 ± 8539.865 h·ng/mL"
same,AUC∞,[3]; [9],"62,811.249 ± 10,222.543 h·ng/mL"
same,Accumulation Index,[3]; [9],1.025 ± 0.026
same,C max,[3]; [9],8185.667 ± 1215.600 ng/mL
same,CL,[3]; [9],2487.695 ± 399.669 mL/h
same,V z/F_obs,[3]; [9],"29,315.063 ± 6213.656 mL"
same,t ½,[3]; [9],8.390 ± 2.431 h
same,λz,[3]; [9],0.088 ± 0.025 h⁻¹
same,t max,[3]; [10],1.75 (0.50–3.00) h
same,AUCt,[3]; [10],"65,307.036 ± 9629.912 h·ng/mL"
same,AUC∞,[3]; [10],"65,706.064 ± 9748.640 h·ng/mL"
same,Accumulation Index,[3]; [10],1.043 ± 0.026
same,C max,[3]; [10],8657.000 ± 1190.575 ng/mL
same,CL,[3]; [10],2398.514 ± 378.402 mL/h
same,V z/F_obs,[3]; [10],"34,943.264 ± 6986.821 mL"
same,t ½,[3]; [10],10.205 ± 2.013 h
same,λz,[3]; [10],0.070 ± 0.015 h⁻¹
same,t max,[3]; [11],2.00 (1.50–3.50) h
same,AUCt,[3]; [11],"85,040.673 ± 12,019.503 h·ng/mL"
same,AUC∞,[3]; [11],"88,180.063 ± 13,633.711 h·ng/mL"
same,Accumulation Index,[3]; [11],1.017 ± 0.019
same,C max,[3]; [11],"13,203.333 ± 2762.033 ng/mL"
same,CL,[3]; [11],2344.752 ± 361.388 mL/h
same,V z/F_obs,[3]; [11],"25,167.492 ± 5973.588 mL"
same,t ½,[3]; [11],7.573 ± 2.103 h
same,λz,[3]; [11],0.097 ± 0.024 h⁻¹
same,t max,[3]; [12],1.75 (0.50–2.50) h
same,AUCt,[3]; [12],"77,994.986 ± 21,218.895 h·ng/mL"
same,AUC∞,[3]; [12],"78,368.940 ± 21,616.249 h·ng/mL"
same,Accumulation Index,[3]; [12],1.033 ± 0.018
same,C max,[3]; [12],"12,388.333 ± 1607.376 ng/mL"
same,CL,[3]; [12],2758.333 ± 677.108 mL/h
same,V z/F_obs,[3]; [12],"36,889.057 ± 5339.335 mL"
same,t ½,[3]; [12],9.534 ± 1.467 h
same,λz,[3]; [12],0.074 ± 0.012 h⁻¹
same,t max,[3]; [13],3.00 (1.50–3.500) h
same,AUCt,[3]; [13],"118,269.238 ± 28,910.037 h·ng/mL"
same,AUC∞,[3]; [13],"123,020.455 ± 32,873.290 h·ng/mL"
same,Accumulation Index,[3]; [13],1.017 ± 0.011
same,C max,[3]; [13],"19,286.667 ± 4086.434 ng/mL"
same,CL,[3]; [13],2608.681 ± 641.704 mL/h
same,V z/F_obs,[3]; [13],"29,476.605 ± 6045.099 mL"
same,t ½,[3]; [13],7.968 ± 1.106 h
same,λz,[3]; [13],0.088 ± 0.011 h⁻¹
same,t max,[3]; [14],1.75 (1.00–2.00) h
same,AUCt,[3]; [14],"105,472.355 ± 19,487.237 h·ng/mL"
same,AUC∞,[3]; [14],"105,772.678 ± 19,542.028 h·ng/mL"
same,Accumulation Index,[3]; [14],1.033 ± 0.022
same,C max,[3]; [14],"16,450.000 ± 3422.484 ng/mL"
same,CL,[3]; [14],2992.073 ± 697.789 mL/h
same,V z/F_obs,[3]; [14],"41,797.611 ± 17,743.925 mL"
same,t ½,[3]; [14],9.445 ± 1.819 h
same,λz,[3]; [14],0.076 ± 0.015 h⁻¹
same,IC50,PHD enzyme,11.2 µM
same,serum EPO levels,serum EPO levels,dose-related increase
same,decrease of C max by ingestion of food,"[4]; fed vs fasting, single 150 mg",2.39 times
same,AUCt,[4]; Fasting,"71,331.577 ± 25,663.234 h·ng/mL"
same,AUC∞,[4]; Fasting,"71,696.758 ± 25,837.440 h·ng/mL"
same,C max,[4]; Fasting,"10,352.800 ± 3076.528 ng/mL"
same,CL/F_obs,[4]; Fasting,2479.865 ± 1333.719 mL/h
same,HL_Lambda_z (terminal half-life),[4]; Fasting,11.048 ± 3.378 h
same,V z/F_obs,[4]; Fasting,"37,927.046 ± 18,082.141 mL"
same,λz,[4]; Fasting,0.067 ± 0.015 h⁻¹
same,AUCt,[4]; Fed (high-fat breakfast),"59,005.375 ± 16,846.249 h·ng/mL"
same,AUC∞,[4]; Fed (high-fat breakfast),"59,561.279 ± 17,228.977 h·ng/mL"
same,C max,[4]; Fed (high-fat breakfast),4322.000 ± 1317.961 ng/mL
same,CL/F_obs,[4]; Fed (high-fat breakfast),2801.105 ± 1109.706 mL/h
same,HL_Lambda_z (terminal half-life),[4]; Fed (high-fat breakfast),11.328 ± 3.691 h
same,V z/F_obs,[4]; Fed (high-fat breakfast),"45,070.176 ± 19,928.748 mL"
same,λz,[4]; Fed (high-fat breakfast),0.066 ± 0.017 h⁻¹
same,"AUC values, fed vs fasting",[4]; single 150 mg,decreased
same,"mean C max, male vs female subjects",[4]; single 150 mg,not statistically significant
same,"mean t ½, fed vs. fasted",[4]; single 150 mg,similar
same,"exposure, female vs male subjects","[4]; single 150 mg, small group, qualitative",female subjects had a higher exposure than males
same,"urinary excretion of intact ZYAN1, average",[5]; healthy subjects,36%
same,Amount recovered [mean ± SD],[5]; single oral dose 10 mg,3.63 ± 1.02 mg
same,Percentage recovered [mean ± SD],[5]; single oral dose 10 mg,36.270 ± 10.245%
same,Amount recovered [mean ± SD],[5]; single oral dose 25 mg,9.45 ± 1.76 mg
same,Percentage recovered [mean ± SD],[5]; single oral dose 25 mg,37.798 ± 7.059%
same,Amount recovered [mean ± SD],[5]; single oral dose 50 mg,18.99 ± 3.36 mg
same,Percentage recovered [mean ± SD],[5]; single oral dose 50 mg,37.995 ± 6.718%
same,Amount recovered [mean ± SD],[5]; single oral dose 100 mg,41.13 ± 12.06 mg
same,Percentage recovered [mean ± SD],[5]; single oral dose 100 mg,41.130 ± 12.064%
same,Amount recovered [mean ± SD],[5]; single oral dose 150 mg,56.23 ± 17.26 mg
same,Percentage recovered [mean ± SD],[5]; single oral dose 150 mg,37.485 ± 11.508%
same,Amount recovered [mean ± SD],[5]; single oral dose 200 mg,62.83 ± 18.11 mg
same,Percentage recovered [mean ± SD],[5]; single oral dose 200 mg,31.417 ± 9.056%
same,Amount recovered [mean ± SD],[5]; single oral dose 300 mg,82.66 ± 39.25 mg
same,Percentage recovered [mean ± SD],[5]; single oral dose 300 mg,27.555 ± 13.083%
same,"tolerated dose, single-dose study",[6],up to 300 mg/kg

# — paper PMC5766731 (Clinical Pharmacokinetics, 2017)
